Reference: ChEMBL document CHEMBL3244167, “Lysosomotropic agents. 1. Synthesis and cytotoxic action of lysosomotropic detergents” (J Med Chem, 1979)
Calls of active or inactive are those of the source. No cut-off for these calls is given here.

Columns and labels:
[1] = Cytotoxicity against mouse peritoneal macrophages assessed as LDH release at 100 ug/ml after 24 hrs (reference value: 4 to 9 %); assay type: functional, Peritoneal macrophage cell
[2] = Cytotoxicity against mouse peritoneal macrophages assessed as […] at 0.75 mM after 24 hrs (reference value: 10 %); assay type: functional, Peritoneal macrophage cell
Procedure, shortened: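 Thioglycolate-stimulated mouse peritoneal macrophages, 2-4 × 10^6 cells/dish, in duplicate. Compound dosed from Me2SO solution at 1 µL/mL, final 0.750 mM; control Me2SO only. At 24 h, units of N-acetyl-β-D-glucosaminidase (lysosomal marker) and LDH (cytoplasmic marker) released into medium were measured, ±15%.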

[3] = test system: P815; experiment: Induction of cell death in mouse P815 cells assessed as [51Cr] release at 25 ug/ml at 5 hrs; assay type: functional
[4] = test system: MRC5; experiment: Cytotoxicity to human MRC5 cells at 10 ug/ml after 3 days; assay type: functional, cell-based
[5] = test system: P815; experiment: Induction of cell death in mouse P815 cells assessed as [51Cr] release at 100 ug/ml at 5 hrs (reference value: 10%); assay type: functional
[6] = test system: Raji; experiment: Cytotoxicity to human Raji cells at 10 ug/ml after 3 days; assay type: functional, cell-based
[7] = physchem
[8] = test system: P815; experiment: Induction of cell death in mouse P815 cells assessed as [51Cr] release at 50 ug/ml at 5 hrs; assay type: functional
[9] = test system: P815; experiment: Induction of cell death in mouse P815 cells assessed as [51Cr] release at 75 ug/ml at 5 hrs; assay type: functional
[10] = test system: Mus musculus; experiment: Toxicity in mouse at 500 mg/kg, ip after 10 days; assay type: organism-based; parameters: dose 500 mg/kg, route intraperitoneal; settings: in vivo, 240 h
Procedure, shortened: (§1)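 Mice dosed ip; observed for 10 days.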

[11] = test system: MRC5; experiment: Cytotoxicity to human MRC5 cells; assay type: functional, cell-based
[12] = test system: WI-38; experiment: Cytotoxicity to human W138 cells; assay type: functional, cell-based
[13] = test system: Peritoneal macrophage cell; experiment: Induction of cell death in mouse peritoneal macrophages at 50 ug/ml; assay type: functional, cell-based
[14] = test system: RK13; experiment: Cytotoxicity to rabbit RK13 cells; assay type: functional, cell-based; settings: Oryctolagus cuniculus
[15] = test system: Raji; experiment: Cytotoxicity to human Raji cells at 40 ug/ml after 3 days; assay type: functional, cell-based
[16] = test system: Raji; experiment: Cytotoxicity to human Raji cells; assay type: functional, cell-based
[17] = test system: Peritoneal macrophage cell; experiment: Induction of large vacuole formation in mouse peritoneal macrophages at 10 to 25 ug/ml; assay type: functional, cell-based
[18] = test system: Mus musculus; experiment: Toxicity in mouse at 250 mg/kg, ip after 10 days; assay type: organism-based; parameters: dose 250 mg/kg, route intraperitoneal; settings: in vivo, 240 h; procedure, shortened: as §1
[19] = test system: P815; experiment: Induction of cell death in mouse P815 cells assessed as [51Cr] release at 27 ug/ml at 5 hrs; assay type: functional
[20] = test system: P815; experiment: Induction of cell death in mouse P815 cells assessed as [51Cr] release at 9 ug/ml at 5 hrs; assay type: functional
[21] = test system: P815; experiment: Induction of cell death in mouse P815 cells assessed as [51Cr] release at 1 ug/ml at 5 hrs; assay type: functional
[22] = test system: P815; experiment: Induction of cell death in mouse P815 cells assessed as [51Cr] release at 3 ug/ml at 5 hrs; assay type: functional
[23] = Induction of cell lysis in ox RBC at 0.375 mM measured at 4 hrs (reference value: 1.8 %); assay type: cell-based, Bos taurus, Erythrocyte; settings: cattle, ox red blood cells; read-out: Activity
[24] = Induction of cell lysis in ox RBC at 0.188 mM measured at 1 hr (reference value: 1.7 %); assay type: cell-based, Bos taurus, Erythrocyte; settings: cattle, ox red blood cells; read-out: Activity
[25] = Induction of cell lysis in ox RBC at 0.375 mM measured at 1 hr (reference value: 1.7 %); assay type: cell-based, Bos taurus, Erythrocyte; settings: cattle, ox red blood cells; read-out: Activity
[26] = Induction of cell lysis in ox RBC at 0.188 mM measured at 4 hrs (reference value: 1.8 %); assay type: cell-based, Bos taurus, Erythrocyte; settings: cattle, ox red blood cells; read-out: Activity
[27] = test system: HeLa; experiment: Cytotoxicity to human HeLa cells at 100 ug/ml after 24 hrs; assay type: functional, cell-based
[28] = Induction of cell lysis in rabbit RBC at 0.188 to 0.375 mM measured at 1 to 4 hrs; assay type: cell-based, Oryctolagus cuniculus; settings: erythrocyte, 375 µM
[29] = test system: Peritoneal macrophage cell; experiment: Induction of cell death in mouse peritoneal macrophages at 25 ug/ml; assay type: functional, cell-based
[30] = test system: Peritoneal macrophage cell; experiment: Induction of large vacuole formation in mouse peritoneal macrophages at 5 ug/ml; assay type: functional, cell-based

`CCCCCCCCCCNCC(F)(F)F` showed an Activity [1] of 12% and an Activity [2] of 32%.
For `CCCCCCCCCCCCN1CCOCC1`, the Activity [3] was 13%, the Activity [4] was “Active” and the Activity [5] was 85%. For the same compound, the Activity [6] was “Active”, the pKa [7] was 7.6 and the Activity [8] was 14%. It also gave an Activity [9] of 15%.
In the case of `CCCCCNCC(F)(F)F`, the Activity [1] is reported as 4% and the Activity [2] is reported as 14%.
With `CCCCCCCCCCCCCc1ccncc1` the Activity [10] was “Non-toxic”, the Activity [11] was “Active” and the Activity [12] was “Active”. For the same compound, the Activity [13] was “Active”, the Activity [14] was “Active” and the Activity [5] was 10%. The Activity [15] was “Active”, the Activity [16] was “Active” and the Activity [17] was “Active”. For the same compound, the pKa [7] was 5.9.
In the case of `CCCNCC(F)(F)F`, the Activity [1] is reported as 10%.
For `CCCCCCCCCCCCCCCCNCC(F)(F)F`, the Activity [1] was 63% and the pKa [7] was 5.2.
Work on `Cc1ccncc1` yielded a pKa [7] of 6.
In the case of `CCCCCCCCCCCCCCCCCCNCC(F)(F)F`, the Activity [1] is reported as 5% and the pKa [7] is reported as 4.7.
With `CCCCCCCCCCCCNCC(F)F` the Activity [10] was “Toxic”, the Activity [5] was 45% and the Activity [18] was “Non-toxic”. The pKa [7] was 7.5.
`CCCCCCCCCn1ccnc1` showed a pKa [7] of 6.6.
Work on `CCCCCCCCNCC(F)(F)F` yielded an Activity [1] of 7%, a pKa [7] of 5.9 and an Activity [2] of 19%.
`CNCC(F)(F)F` showed a pKa [7] of 6.
For `CCCCCCCCCCCCCc1ccccn1`, the pKa [7] was 5.6.
`Cn1ccnc1` [1-METHYLIMIDAZOLE] gave a pKa [7] of 7.
Work on `CCCCCCCCCCCCn1ccnc1` yielded an Activity [19] of 93%, an Activity [20] of 11% and an Activity [21] of 10%. It also gave an Activity [8] of 94% and an Activity [22] of 11%.
`CCCCCCCCCCCCN` [DODECYLAMINE] showed a hemolysis at 4 h, 375 µM [23] of 100%, a hemolysis at 1 h, 188 µM [24] of 100% and a hemolysis at 1 h, 375 µM [25] of 100%. The hemolysis at 4 h, 188 µM [26] was 100%.
For `CCCCCCCCCCCCCCNCC(F)(F)F`, the Activity [1] was 5% and the Activity [2] was 25%.
For `CCCCCCCCCCCCNCC(F)(F)F`, the hemolysis at 4 h, 375 µM [23] was 6.5%, the Activity [10] was “Non-toxic” and the hemolysis at 1 h, 188 µM [24] was 4.2%. The Activity [27] was “Active”, the Activity [11] was “Active” and the Activity [12] was “Active”. For the same compound, the Activity [28] was “Non-toxic”, the Activity [14] was “Active” and the Activity [5] was 21%. For the same compound, the hemolysis at 1 h, 375 µM [25] was 5.2%, the Activity [15] was “Active” and the Activity [16] was “Active”. For the same compound, the Activity [1] was 10%, the Activity [29] was “Active” and the pKa [7] was 5.5. For the same compound, the hemolysis at 4 h, 188 µM [26] was 7.3%, the Activity [2] was 27% and the Activity [30] was “Active”.
